Source: ChEMBL document CHEMBL5046221, “Identification of Pyrimidine-Based Lead Compounds for Understudied Kinases Implicated in Driving Neurodegeneration” (J Med Chem, 2022)

Key:
[1] = target: High affinity nerve growth factor receptor (Homo sapiens, UniProt P04629); test: Inhibition of human TrkA (440 to end residues) using KKKSPGEYVNIEFG as substrate measured after 40 mins in presence of [gamma33P]ATP by scintillation counting method
In short: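 Eurofins radiometric kinase assay run at ATP equal to Km for each kinase. 9-point dose–response in duplicate gives the IC50.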

[2] = target: MAP/microtubule affinity-regulating kinase 3 (Homo sapiens, UniProt P27448); test: Displacement of tracer K9 from NLuc fused MARK3 (unknown origin) expressed in HEK293 cells by NanoBRET assay; format: cell-based
Sequence of MAP/microtubule affinity-regulating kinase 3 (P27448 whole entry, the tested form may be a part): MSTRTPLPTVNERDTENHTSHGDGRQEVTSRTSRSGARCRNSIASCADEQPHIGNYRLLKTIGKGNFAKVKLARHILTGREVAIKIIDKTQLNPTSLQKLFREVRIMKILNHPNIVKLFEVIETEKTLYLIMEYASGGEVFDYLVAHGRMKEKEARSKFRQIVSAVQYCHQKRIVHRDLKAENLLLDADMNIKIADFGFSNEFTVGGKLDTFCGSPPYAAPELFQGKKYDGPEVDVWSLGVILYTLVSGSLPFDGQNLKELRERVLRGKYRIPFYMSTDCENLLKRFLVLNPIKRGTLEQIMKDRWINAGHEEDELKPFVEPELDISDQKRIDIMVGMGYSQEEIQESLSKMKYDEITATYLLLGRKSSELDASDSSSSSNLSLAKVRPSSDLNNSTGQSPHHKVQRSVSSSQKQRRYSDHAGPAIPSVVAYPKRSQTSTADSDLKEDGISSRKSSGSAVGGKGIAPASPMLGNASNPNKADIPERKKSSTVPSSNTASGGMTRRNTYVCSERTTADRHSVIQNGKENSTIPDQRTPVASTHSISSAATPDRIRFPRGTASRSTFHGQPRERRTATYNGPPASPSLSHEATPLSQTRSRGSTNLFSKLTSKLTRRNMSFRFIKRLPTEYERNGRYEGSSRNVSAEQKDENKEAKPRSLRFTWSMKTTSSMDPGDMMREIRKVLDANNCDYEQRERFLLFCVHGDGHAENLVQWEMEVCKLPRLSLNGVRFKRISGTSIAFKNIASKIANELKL

[3] = target: T1, Serine/threonine-protein kinase TBK1 (Homo sapiens, UniProt Q9UHD2); test: Displacement of tracer K5 from NLuc fused TBK1 (unknown origin) expressed in HEK293 cells by NanoBRET assay; format: cell-based
T1 sequence (Q9UHD2 whole entry): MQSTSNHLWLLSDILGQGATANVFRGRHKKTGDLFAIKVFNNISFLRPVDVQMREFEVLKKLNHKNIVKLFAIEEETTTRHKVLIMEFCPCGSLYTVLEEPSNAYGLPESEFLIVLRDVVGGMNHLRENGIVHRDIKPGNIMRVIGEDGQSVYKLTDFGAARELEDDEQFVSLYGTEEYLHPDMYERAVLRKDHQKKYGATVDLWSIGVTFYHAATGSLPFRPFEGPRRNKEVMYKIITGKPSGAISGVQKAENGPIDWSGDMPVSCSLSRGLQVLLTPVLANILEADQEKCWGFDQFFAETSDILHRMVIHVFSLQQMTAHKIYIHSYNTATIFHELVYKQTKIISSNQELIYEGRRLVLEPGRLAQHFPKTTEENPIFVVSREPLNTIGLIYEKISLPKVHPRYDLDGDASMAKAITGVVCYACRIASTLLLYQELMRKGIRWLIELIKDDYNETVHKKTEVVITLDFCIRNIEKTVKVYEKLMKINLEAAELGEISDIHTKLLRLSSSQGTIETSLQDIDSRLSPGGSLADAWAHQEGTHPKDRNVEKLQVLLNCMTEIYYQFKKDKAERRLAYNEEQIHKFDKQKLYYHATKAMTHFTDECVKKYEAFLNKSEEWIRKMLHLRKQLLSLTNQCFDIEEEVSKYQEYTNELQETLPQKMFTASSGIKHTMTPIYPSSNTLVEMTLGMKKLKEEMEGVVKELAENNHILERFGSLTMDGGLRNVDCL
In short: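 HEK293 cells grown in DMEM with 10% FBS at 37 °C, 5% CO2. NanoBRET assay run in dose–response per manufacturer's protocol with tracer K-5 at 0.5 μM. SEM calculated for assays run more than once.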

[4] = target: T2, NUAK family SNF1-like kinase 1 (Homo sapiens, UniProt O60285); test: Inhibition of recombinant human ARK5 (2 to end residues) using KKKVSRSGLYRSPSMPENLNRPR as substrate incubated for 40 mins in presence of [gamma-33ATP] by scintillation counting based radiometry assay
T2 sequence (O60285 whole entry): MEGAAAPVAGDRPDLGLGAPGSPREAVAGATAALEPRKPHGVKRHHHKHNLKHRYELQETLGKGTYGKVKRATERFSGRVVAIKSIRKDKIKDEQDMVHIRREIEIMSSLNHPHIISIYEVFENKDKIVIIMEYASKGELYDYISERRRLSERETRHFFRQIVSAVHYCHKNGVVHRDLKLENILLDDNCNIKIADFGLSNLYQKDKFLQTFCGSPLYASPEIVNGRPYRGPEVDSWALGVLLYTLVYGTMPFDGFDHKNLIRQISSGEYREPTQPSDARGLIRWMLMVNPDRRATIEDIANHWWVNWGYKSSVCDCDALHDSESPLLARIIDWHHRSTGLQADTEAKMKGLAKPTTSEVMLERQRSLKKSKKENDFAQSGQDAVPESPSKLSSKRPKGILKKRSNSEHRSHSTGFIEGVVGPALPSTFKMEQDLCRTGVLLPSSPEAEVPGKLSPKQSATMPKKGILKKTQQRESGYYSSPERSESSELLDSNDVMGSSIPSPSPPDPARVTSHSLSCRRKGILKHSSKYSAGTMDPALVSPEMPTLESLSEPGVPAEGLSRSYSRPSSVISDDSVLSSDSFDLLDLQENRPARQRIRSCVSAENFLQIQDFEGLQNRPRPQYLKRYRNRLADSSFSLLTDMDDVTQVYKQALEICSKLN
In short: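 Eurofins radiometric enzymatic assay with ATP at Km for each kinase. IC50 was derived from a 9-point dose–response curve run in duplicate.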

[5] = Kinetic solubility of compound in PBS at pH 7.4 incubated for 24 hrs by chemiluminscent nitrogen detection method; format: physicochemical; settings: buffer, pH 7.4, 24 h
In short: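 Filtrates were quantified by total chemiluminescent nitrogen determination against a calibration curve, with correction for background nitrogen from DMSO and medium.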

[6] = Effective permeability in PBS at 7.4 incubated for 5 hrs by PAMPA analysis; format: ADME; settings: pH 7.4, 5 h
In short: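 PAMPA: DMSO stocks were diluted in PBS pH 7.4 and placed in the donor compartment, with PBS pH 7.4 in the acceptor, for 5 h. Both compartments were quantified by CLND against a calibration curve, with background nitrogen correction. Effective permeability was calculated from donor and acceptor concentrations using measured rather than assumed solubility.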

[7] = target: Tyrosine-protein kinase JAK2 (Homo sapiens) (UniProt O60674); test: Inhibition of recombinant human JAK2 (808 to end residues) using KTFCGTPEYLAPEVRREPRILSEEEQEMFRDFDYIADWC as substrate at 1 uM incubated for 40 mins in presence of [gamma-33P-ATP] by radiometric scintillation assay relative to control
Sequence of Tyrosine-protein kinase JAK2 (Homo sapiens) (O60674 whole entry): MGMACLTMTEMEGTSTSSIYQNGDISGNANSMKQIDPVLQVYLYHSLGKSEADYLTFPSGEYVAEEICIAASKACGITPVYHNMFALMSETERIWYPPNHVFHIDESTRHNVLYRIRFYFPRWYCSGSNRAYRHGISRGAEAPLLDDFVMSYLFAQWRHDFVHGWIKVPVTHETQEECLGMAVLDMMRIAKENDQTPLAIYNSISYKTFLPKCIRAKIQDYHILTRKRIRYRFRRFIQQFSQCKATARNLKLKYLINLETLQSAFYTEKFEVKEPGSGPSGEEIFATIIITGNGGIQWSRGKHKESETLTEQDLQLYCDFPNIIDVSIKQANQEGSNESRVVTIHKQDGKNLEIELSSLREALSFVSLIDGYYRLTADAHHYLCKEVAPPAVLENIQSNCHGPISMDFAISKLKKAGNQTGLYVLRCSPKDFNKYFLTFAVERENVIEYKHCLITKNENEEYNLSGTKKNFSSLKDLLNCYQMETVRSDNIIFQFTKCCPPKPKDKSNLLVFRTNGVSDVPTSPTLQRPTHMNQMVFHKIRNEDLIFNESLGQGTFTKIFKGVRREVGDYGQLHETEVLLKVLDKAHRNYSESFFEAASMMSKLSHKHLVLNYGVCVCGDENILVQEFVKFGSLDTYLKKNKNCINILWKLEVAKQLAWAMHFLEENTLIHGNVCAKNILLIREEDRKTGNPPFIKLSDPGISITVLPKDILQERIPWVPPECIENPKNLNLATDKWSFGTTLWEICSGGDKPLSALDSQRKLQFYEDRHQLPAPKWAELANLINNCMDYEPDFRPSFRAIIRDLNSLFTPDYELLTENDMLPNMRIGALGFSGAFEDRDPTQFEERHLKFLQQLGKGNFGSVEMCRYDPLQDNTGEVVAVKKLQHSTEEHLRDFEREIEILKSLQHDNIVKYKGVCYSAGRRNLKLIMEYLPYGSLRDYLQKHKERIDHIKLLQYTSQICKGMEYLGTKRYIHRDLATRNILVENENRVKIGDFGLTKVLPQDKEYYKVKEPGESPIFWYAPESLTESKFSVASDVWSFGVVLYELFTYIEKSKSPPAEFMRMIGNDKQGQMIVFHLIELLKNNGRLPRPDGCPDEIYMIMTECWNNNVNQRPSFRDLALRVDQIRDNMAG
In short: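 Eurofins radiometric kinase assay with ATP at Km for each kinase. Compound was tested at a single 1 μM concentration in duplicate, and the result is reported as percent of control.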

Sequence of High affinity nerve growth factor receptor (P04629 whole entry): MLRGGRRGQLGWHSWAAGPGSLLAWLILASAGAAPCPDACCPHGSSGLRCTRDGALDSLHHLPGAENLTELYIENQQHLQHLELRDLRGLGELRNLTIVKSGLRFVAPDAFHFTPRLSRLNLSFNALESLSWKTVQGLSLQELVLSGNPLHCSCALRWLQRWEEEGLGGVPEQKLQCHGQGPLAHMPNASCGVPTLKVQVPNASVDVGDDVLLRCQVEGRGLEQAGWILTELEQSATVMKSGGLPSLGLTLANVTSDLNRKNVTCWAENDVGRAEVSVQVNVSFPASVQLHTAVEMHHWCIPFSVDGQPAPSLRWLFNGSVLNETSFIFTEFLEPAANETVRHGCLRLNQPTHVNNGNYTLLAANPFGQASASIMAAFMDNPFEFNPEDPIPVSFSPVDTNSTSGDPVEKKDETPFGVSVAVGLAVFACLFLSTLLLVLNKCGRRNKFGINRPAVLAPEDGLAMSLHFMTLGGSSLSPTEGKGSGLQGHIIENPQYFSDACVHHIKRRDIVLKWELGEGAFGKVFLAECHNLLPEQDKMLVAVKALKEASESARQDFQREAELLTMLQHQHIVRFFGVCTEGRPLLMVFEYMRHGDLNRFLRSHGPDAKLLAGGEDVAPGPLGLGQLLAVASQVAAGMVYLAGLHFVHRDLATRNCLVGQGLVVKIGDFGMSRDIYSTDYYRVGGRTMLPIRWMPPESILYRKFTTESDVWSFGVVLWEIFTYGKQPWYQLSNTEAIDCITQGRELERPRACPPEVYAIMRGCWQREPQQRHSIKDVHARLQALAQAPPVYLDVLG

Compound | IC50 [1] [µM] | IC50 [2] [µM] | IC50 [3] [µM] | IC50 [4] [µM] | Kinetic_solubility [5] [µM] | Peff ([6]; BLD = below limit of detection) | % control [7] [%] | Kinetic solubility [5] [µM] | Peff [6]
NS(=O)(=O)c1ccc(CNc2nc(Nc3cccc(NC(=O)N4CCCC4)c3)ncc2Br)cc1 | 0.283 | > 10 | 6.17 | 0.317 | 20 | Bld | 12 | – | –
c1cc(CN2CCOCC2)cc(Nc2nccc(NCCc3cnc[nH]3)n2)c1 | – | > 10 | > 10 | 0.176 | – | – | 81 | 200 | 1.66 10^-7 cm/s
NS(=O)(=O)c1ccc(CNc2nc(Nc3cccc(CN4CCOCC4)c3)ncc2C2CC2)cc1 | 0.153 | > 10 | 2.05 | – | 118.7 | – | 87 | – | 7.09 10^-7 cm/s
NS(=O)(=O)c1ccc(CNc2nc(Nc3cccc(CN4CCOCC4)c3)ncc2Br)cc1 | 0.158 | > 10 | > 10 | 0.171 | – | Bld | 3 | 4.7 | –
